Laboratory results as given in ChEMBL document CHEMBL3804753, “Substituted quinolines as noncovalent proteasome inhibitors” (Bioorg Med Chem, 2016).

Tests used:
[1] = compound: Cc1cc(C)c2cc(C3=CCCCC3)c(C)nc2c1; assay: Mixed type inhibition of human 20S proteasome chymotryptic-like activity using Suc-LLVY-AMC as substrate assessed as Vmax for substrate at 6 uM by Lineweaver-Burk plot analysis (reference value: 0.1959 to 0.2691 umol/min)
In short: (§1)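 Kinetics of CT-L activity of purified human 20S proteasome with Suc-LLVY-AMC substrate increased stepwise. Measured at five compound concentrations or vehicle, 37 °C. Fluorescence of released AMC gave rates.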

[2] = compound: Cc1cc(C)c2cc(C3=CCCCC3)c(C)nc2c1; assay: Mixed type inhibition of human 20S proteasome chymotryptic-like activity using Suc-LLVY-AMC as substrate assessed as Vmax for substrate at 8 uM by Lineweaver-Burk plot analysis (reference value: 0.1959 to 0.2691 umol/min); in short: as §1
[3] = compound: Cc1cc(C)c2cc(C3=CCCCC3)c(C)nc2c1; assay: Mixed type inhibition of human 20S proteasome chymotryptic-like activity using Suc-LLVY-AMC as substrate assessed as Vmax for substrate at 10 uM by Lineweaver-Burk plot analysis (reference value: 0.1959 to 0.2691 umol/min ); in short: as §1
[4] = compound: Cc1cc(C)c2cc(C3=CCCCC3)c(C)nc2c1; assay: Mixed type inhibition of human 20S proteasome chymotryptic-like activity using Suc-LLVY-AMC as substrate assessed as Vmax for substrate at 9 uM by Lineweaver-Burk plot analysis (reference value: 0.1959 to 0.2691 umol/min); in short: as §1
[5] = compound: Cc1cc(C)c2cc(C3=CCCCC3)c(C)nc2c1; assay: Mixed type inhibition of human 20S proteasome chymotryptic-like activity using Suc-LLVY-AMC as substrate assessed as Vmax for substrate at 7 uM by Lineweaver-Burk plot analysis (reference value: 0.1959 to 0.2691 umol/min); in short: as §1
[6] = compound: Cc1cc(C)c2cc(C3=CCCCC3)c(C)nc2c1; assay: Mixed type inhibition of human 20S proteasome chymotryptic-like activity using Suc-LLVY-AMC as substrate assessed as Vmax for substrate at 5 uM by Lineweaver-Burk plot analysis (reference value: 0.1959 to 0.2691 umol/min); in short: as §1
[7] = compound: Cc1cc(C)c2cc(C3=CCCCC3)c(C)nc2c1; assay: Mixed type inhibition of human 20S proteasome chymotryptic-like activity using Suc-LLVY-AMC as substrate assessed as Vmax for substrate at 4 uM by Lineweaver-Burk plot analysis (reference value: 0.1959 to 0.2691 umol/min); in short: as §1

B1: Proteasome Macropain subunit MB1 (Homo sapiens), P28074 (protein)
chain: MALASVLERPLPVNQRGFFGLGGRADLLDLGPGSLSDGLSLAAPGWGVPEEPGIEMLHGTTTLAFKFRHGVIVAADSRATAGAYIASQTVKKVIEINPYLLGTMAGGAADCSFWERLLARQCRIYELRNKERISVAAASKLLANMVYQYKGMGLSMGTMICGWDKRGPGLYYVDSEGNRISGATFSVGSGSVYAYGVMDRGYSYDLEVEQAYDLARRAIYQATYRDAYSGGAVNLYHVREDGWIRVSSDNVADLHEKYSGSTP
- Vmax [1]: 0.0703 µmol/min
- Vmax [2]: 0.0587 µmol/min
- Vmax [3]: 0.0329 µmol/min
- Vmax [4]: 0.0466 µmol/min
- Vmax [5]: 0.0674 µmol/min
- Vmax [6]: 0.0924 µmol/min
- Vmax [7]: 0.0959 µmol/min
